Experimental findings from ChEMBL document CHEMBL3745639, “Structure-activity relationships for lipoprotein lipase agonists that lower plasma triglycerides in vivo” (Eur J Med Chem, 2015) are described below.

Activity calls are given as the source filed them. Unless noted, the calls are words filed in the database; no cut-off is given here.

Data set [1] concerns the target T1, Lipoprotein lipase (Bos taurus) (UniProt P11151).
T1 sequence (whole entry): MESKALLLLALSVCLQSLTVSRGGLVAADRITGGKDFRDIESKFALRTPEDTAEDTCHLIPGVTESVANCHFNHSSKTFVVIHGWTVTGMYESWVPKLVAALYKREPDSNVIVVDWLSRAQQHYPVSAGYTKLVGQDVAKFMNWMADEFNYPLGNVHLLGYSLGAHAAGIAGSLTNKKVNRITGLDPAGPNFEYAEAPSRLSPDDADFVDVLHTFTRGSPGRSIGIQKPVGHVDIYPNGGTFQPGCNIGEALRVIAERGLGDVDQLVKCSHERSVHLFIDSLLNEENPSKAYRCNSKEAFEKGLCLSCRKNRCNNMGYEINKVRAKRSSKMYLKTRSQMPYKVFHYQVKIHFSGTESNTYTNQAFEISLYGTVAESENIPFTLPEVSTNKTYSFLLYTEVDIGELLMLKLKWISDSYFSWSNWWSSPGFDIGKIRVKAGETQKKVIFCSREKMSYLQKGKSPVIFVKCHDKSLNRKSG
As to the kind of experiment: Induction of bovine LPL stabilization using intralipid as substrate at 12.5 uM preincubated for 10 mins with human recombinant ANGPTL4 followed by substrate addition measured after 45 mins relative to control. The method, boiled down:
(§1)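 Compound in DMSO in buffer (50 mM potassium phosphate pH 7.4, 0.15 M NaCl, 0.01% Triton X-100), with human ANGPTL4 N-terminal fragment (aa 26-184, 75 nM final) and bovine LPL (15 nM final). Preincubated 10 min at 25 °C with shaking. Stopped after 45 min with 2.5% Triton X-100, and NEFA measured enzymatically. Activity normalised between DMSO+LPL+ANGPTL4 (0%) and DMSO+LPL (100%).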

The test system of data set [2] is Plasma. As to the kind of experiment: Drug level in human plasma treated with 1,3-Dioxo-2-(4-(piperidin-1-yl)-3-(p-tolylcarbamoyl)phenyl)isoindoline-5-carboxylic acid at 10 uM after 24 hrs by LC-MS/MS analysis. In kind it is ADME, cell-free.
The target in data set [3] is T1, Lipoprotein lipase (Bos taurus). As to the kind of experiment: Induction of bovine LPL stabilization using intralipid as substrate at 3.12 uM preincubated for 10 mins with human recombinant ANGPTL4 followed by substrate addition measured after 45 mins relative to control. The method, boiled down: as §1
For data set [4] the target is unchanged. As to the kind of experiment: Induction of bovine LPL stabilization using intralipid as substrate at 25 uM preincubated for 10 mins with human recombinant ANGPTL4 followed by substrate addition measured after 45 mins relative to control. A digest of the protocol: as §1
Data set [5] has the same target. As to the kind of experiment: Induction of bovine LPL stabilization using intralipid as substrate at 6.25 uM preincubated for 10 mins with human recombinant ANGPTL4 followed by substrate addition measured after 45 mins relative to control. A digest of the protocol: as §1
The test system of data set [6] is Mus musculus. As to the kind of experiment: Hypolipidemic activity in C57B16/J mouse assessed as reduction in plasma triglyceride level at 10 mg/kg, ip qd administered for 4 days followed by olive oil injection through oral gavage one hour post last dose measured at 180 mins. The data set is classed as functional, organism-based. A digest of the protocol: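 Female C57B16/J mice, 8-9 weeks, about 18 g, n = 8/group. Given 10 mg/kg i.p. once daily for 4 days, 0.5 ml in PBS pH 7.4 with 3% DMSO and 0.2% Triton X-100. Fasted 8 h before the last dose, then 0.2 ml oral olive oil gavage 1 h after it. Tail-vein EDTA plasma taken at baseline and every 60 min to 180 min. TG measured enzymatically, reported as mean ± SD.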

For data set [7], the target named is T2, Lipoprotein lipase (Bos taurus, UniProt P11151).
T2 sequence (P11151 whole entry): T1 sequence (whole entry)
As to the kind of experiment: Induction of bovine LPL stabilization using intralipid as substrate preincubated for 10 mins with human recombinant ANGPTL4 followed by substrate addition measured after 45 mins relative to control. A digest of the protocol:
as §1

Take `Cc1ccc(NC(=O)c2cc(N)ccc2N2CCCCC2)cc1`: the outcome in data set [1], in data set [3], in data set [4] and in data set [5] was inactive. Moreover, the Drug metabolism result in data set [2] is recorded as “metabolite_detected”.
As to `Cc1ccc(NC(=O)c2cc(-c3cc4cc(C(=O)O)ccc4[nH]3)ccc2N2CCCCC2)cc1`, the Activity in data set [1] is 85.5%; in data set [3], 35%; in data set [4], 24.5%; in data set [5], 101%. Moreover, in data set [6], the result was Active.
Taken in the same sequence, the figures for `Cc1ccc(NC(=O)c2cc(-c3nc4ccc(C(=O)O)cc4[nH]3)ccc2N2CCCCC2)cc1` were “inactive”, “inactive”, 49%, “inactive” and “Active”.
As to `Cc1ccc(NC(=O)c2cc(N3C(=O)c4ccc(C(=O)O)cc4C3=O)ccc2Cl)cc1`, the outcome in data set [1], in data set [3], in data set [4] and in data set [5] was inactive.
`COC(=O)c1ccc2c(c1)C(=O)N(c1ccc(N3CCCCC3)c(C(=O)Nc3ccc(C)cc3)c1)C2=O`: the outcome in data set [1], in data set [3], in data set [4] and in data set [5] was inactive.
`Cc1ccc(NC(=O)c2cc(N3C(=O)c4ccc(C(=O)O)cc4C3=O)ccc2Br)cc1`: the outcome in data set [1], in data set [3], in data set [4] and in data set [5] was inactive.
As to `CCc1ccc(NC(=O)c2cc(N3C(=O)c4ccc(C(=O)O)cc4C3=O)ccc2Nc2ccccc2)cc1`, the Activity in data set [1] is 60.3%; in data set [4], 60%; in data set [5] it was 37.6%. The result in data set [3] was inactive.
Taken in the same sequence, the figures for `Cc1ccc(NC(=O)c2cc(N3C(=O)c4ccc(C(=O)O)cc4C3=O)ccc2N2CCCCC2)cc1Cl` were 73%, 69.8%, 66.8% and “inactive”.
With `CCc1ccc(NC(=O)c2cc(N3C(=O)c4ccc(C(=O)O)cc4C3=O)ccc2N2CCCCC2)cc1`, the Activity was 36.5% in data set [1], 47% in data set [4] and 32.4% in data set [5]. Further, in data set [3], the outcome was inactive.
As for `CCc1cccc(NC(=O)c2cc(N3C(=O)c4ccc(C(=O)O)cc4C3=O)ccc2Nc2ccccc2)c1`, the Activity in data set [1] came to 63.9%; in data set [4], 52.2%; in data set [5], 44.3%. Further, the result in data set [3] was inactive.
For `O=C(O)c1ccc2c(c1)C(=O)N(c1ccc(Cl)c(C(=O)NCc3cccnc3)c1)C2=O`, in that order: “inactive”, “inactive”, “inactive” and “inactive”.
For `CCCCCCCCCCNc1ccc(N2C(=O)c3ccc(C(=O)O)cc3C2=O)cc1C(=O)Nc1ccc(C)cc1`, in that order: 10%, 19.2%, 5.9% and 13.6%.
As to `O=C(O)c1ccc2c(c1)C(=O)N(c1ccc(Nc3ccccc3)c(C(=O)Nc3ccccc3-c3ccccc3)c1)C2=O`, the Activity worked out at 61.5% in data set [1], 73.8% in data set [4] and 45% in data set [5]. Also, the outcome in data set [3] was inactive.
For `COCCOCCOc1ccc(N2C(=O)c3ccc(C(=O)O)cc3C2=O)cc1C(=O)Nc1ccc(C)cc1`, in that order: “inactive”, “inactive”, “inactive” and “inactive”.
As to `Cc1ccc(NC(=O)c2cc(NC(=O)c3ccc(C(=O)O)cc3C(=O)O)ccc2N2CCCCC2)cc1`, the outcome in data set [1], in data set [3] and in data set [5] was inactive. Moreover, the Drug metabolism entry in data set [2] is recorded as “metabolite_detected”. Besides, in data set [4], the Activity was 30.6%.
As to `O=C(O)c1ccc2c(c1)C(=O)N(c1ccc(N3CCCCC3)c(C(=O)NCc3ccccc3)c1)C2=O`, the outcome in data set [1], in data set [3], in data set [4] and in data set [5] was inactive.
With `Cc1ccc(NC(=O)c2ccc(N3CCCCC3)cc2N2C(=O)c3ccc(C(=O)O)cc3C2=O)cc1`, the result in data set [1], in data set [3] and in data set [5] was inactive. For the same molecule, the Activity in data set [4] amounted to 96.7%.
`Cc1ccc(NC(=O)c2cc(N3C(=O)c4ccc(C(=O)O)cc4C3=O)ccc2N2CCCCC2)cc1C(F)(F)F`: the values for the Activity in data set [1], in data set [4] and in data set [5] were 42.2%, 65.8% and 19.4%, respectively. The result in data set [3] was inactive.
For `Cc1cccc(NC(=O)c2cc(N3C(=O)c4ccc(C(=O)O)cc4C3=O)ccc2N2CCCCC2)c1`, the Activity in data set [1] stood at 38.6%; in data set [4], 56.6%. Also, the outcome in data set [3] and in data set [5] was inactive.
For the molecule `O=C(O)c1ccc2c(c1)C(=O)N(c1ccc(N3CCCCC3)c(C(=O)Nc3ccc(C(F)(F)F)cc3)c1)C2=O`, the values for the Activity in data set [1] and in data set [4] were 54.6% and 81.6%, respectively. The outcome in data set [3] and in data set [5] was inactive.
As to `Cc1ccc(NC(=O)c2cc(-n3cc4cc(C(=O)O)ccc4n3)ccc2N2CCCCC2)cc1`, the Activity in data set [1] worked out at 90.6%; in data set [4], 89.7%; in data set [5], 11.2%. The outcome in data set [3] was inactive. Also, the outcome in data set [6] was Active. For the same molecule, in data set [7], the 50% effective concentration (EC50) (in general, the concentration giving half of the maximal effect) amounted to 5 µM.
Take `Cc1ccc(NC(=O)c2cc(N3C(=O)c4ccc(C(=O)O)cc4C3=O)ccc2N2CCN(C)CC2)cc1`: the result in data set [1], in data set [3], in data set [4] and in data set [5] was inactive.
For `Cc1ccc(NC(=O)c2ccc(N3CCCCC3)c(N3C(=O)c4ccc(C(=O)O)cc4C3=O)c2)cc1`, the figures for the Activity in data set [1] and in data set [4] were 81.3% and 79%, respectively. Besides, the outcome in data set [3] and in data set [5] was inactive.
Consider `Cc1ccc(NC(=O)c2cc(NC(=O)c3cc(C(=O)O)ccc3C(=O)O)ccc2N2CCCCC2)cc1`, for which the outcome in data set [1], in data set [3] and in data set [5] was inactive. The Drug metabolism result in data set [2] is reported as “metabolite_detected”. Further, the Activity in data set [4] was 38.8%.
Turning to `Cc1ccc(NC(=O)c2cc(N3C(=O)c4ccc(Br)cc4C3=O)ccc2N2CCCCC2)cc1`, the result in data set [1], in data set [3], in data set [4] and in data set [5] was inactive.
